ChEMBL document CHEMBL4513216, “Probing the Open Global Health Chemical Diversity Library for Multistage-Active Starting Points for Next-Generation Antimalarials” (ACS Infect Dis, 2020)

Assay: Toxicity liver stage against HepG2, at 10uM
Assay type: cell-based
Parameters: test concentration 10 uM, cell line HepG2-A16-CD81EGFP
Settings: human, HepG2-A16-CD81EGFP cells; read-out: INHIBITION
How it was run: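 Uninfected HepG2-A16-CD81EGFP cells, 3 × 10^3 per well, 1536-well, plated on prespotted compound at 10 μM final, parasite-free screening media added to match infected plates; puromycin 10 μM positive, DMSO 0.5% negative; run in parallel with 48 h PbLuc assay at 37 °C, 5% CO2; viability by CellTiter-Glo luminescence, normalized to controls.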

SMILES | cytotoxicity at 10 µM
O=C(c1cnc(-c2noc3cc(N4CCCC4)ccc23)s1)N1CCCC1 | -3.83%
CNC(=O)N1CC[C@@H]2CN(CCc3cccc(OC)c3)S(=O)(=O)[C@@H]2CC1 | -1.46%
COCCN1C2(CCN(C(=O)c3cccs3)C2)c2ccccc2S1(=O)=O (stereo unspecified) | -131%
Cc1cc(=O)[nH]c(=O)n1COCCOCc1ccccc1 | 3.36%
CCCc1noc(-c2ccc(-n3ncc(C(=O)O)c3C)nc2)n1 | -1.4%
CCn1ncc2c(C(F)F)cc(-c3ccn(C)n3)nc21 | -1.21%
Cc1cc(NC(=O)CN2CCN(C3CCCC3)C(=O)C2)nn1C | 0.825%
Cc1cc(C(F)F)nn1CC(=O)NCc1nccn1C | -2.17%
Nc1nc(N)c2c(n1)OC1(COCCN(Cc3nccs3)C1)C2 (stereo unspecified) | -0.56%
O=C(O)C1CN(c2cncc(Cc3ccccc3)n2)C1 | 0.885%
CC1CCN(Cc2c(C(C)C)[nH]c3ncccc23)CC1 | -6.43%
CCN(CC)C(=O)CN1CCC(c2nc(C)c3c(n2)N(C)CCC3)CC1 | 4.14%
CC(C)OCC(=O)N1CCC(c2ncncc2-c2ccnc(N)c2)C1 (stereo unspecified) | -2.44%
Clc1ccc(CN(CCN2CCOCC2)Cc2cccnc2)cc1Cl | -9.96%
Cn1cc(NCCOc2ccc(F)cc2)cn1 | -1.51%
CC(C)(C)SCC(=O)Nc1cc(-n2nnnc2C2CC2)ccc1F | -12%
CSc1cc2c(cc1NC(=O)NCc1ccncc1)OCCO2 | 7.55%
CCC(CO)Nc1nc(C(F)F)nc2ccccc12 (stereo unspecified) | 1.26%
CCOC(C)c1nccn1Cc1noc(CC)n1 (stereo unspecified) | -9.06%

SMILES | cytotoxicity at 10 µM
CN1CCN(C2CCN(Cc3noc(-c4ccccc4)n3)CC2)C1=O | 9.5%
CC(C)C(N)C1=NC(=C2N=CN=N2)NO1 (stereo unspecified) | 8.86%
CCOCCC(=O)N1CCCC(c2cc(C(F)(F)F)[nH]n2)C1 (stereo unspecified) | -0.819%
O=C1CC(C(=O)NCc2ccccc2Oc2ccccc2F)CCN1 (stereo unspecified) | -2.81%
Cc1nc(C(=O)N2CCCC(c3nc(C(C)C)cs3)C2)c[nH]1 (stereo unspecified) | -41.7%
Cc1ccc(NC(=O)N(C)C)c(C(=O)OCC(=O)NC(C)C(C)C)c1 (stereo unspecified) | -14.9%
Cc1noc(C)c1CNC(=O)Nc1ccc(N2CCSCC2)cc1 | -1.61%
N#CC1(NC(=O)c2ccc(F)cc2OC(F)F)CCOCC1 | 2.24%
CCOC(=O)C(C)NC(=O)CCc1ccc(F)cc1 (stereo unspecified) | -9.92%
COCCN(C)CC1CCCN1S(=O)(=O)c1cc(C)oc1C (stereo unspecified) | 0.729%
COc1cc(CNc2nc(N3CCOCC3)ns2)cc(OC)c1OC | -5.23%
COc1ccc(CC(=O)N2CCC(c3nncn3C)CC2)cc1F | 2.01%
CN(CC(=O)Nc1ccccc1C(=O)NC1CC1)Cc1ccccc1Cl | -8.18%
Cc1cccc(NC(=O)CN(C)C(=O)c2ccc(-n3cccc3)nc2)n1 | -4.4%
COc1c(C2CCCN2CC(=O)N2CCCCC2)c(C)nn1C (stereo unspecified) | 0.113%
COC(=O)N1CCC(Nc2ccc(Cl)c(C#N)n2)CC1 | 1.96%
Cc1ccc(CCC(=O)N2CCn3c(nnc3C(C)C)C2)cc1Cl | -5.45%
CC(C)c1n[nH]c(C2CN(C(=O)COc3ccc(F)cc3)CCO2)n1 (stereo unspecified) | -5.7%
O=C(NCCn1ccnc1)C1(c2ccc3c(c2)OCCO3)CCCC1 | -4.38%

SMILES | cytotoxicity at 10 µM
Cc1cc(C)n(-c2cncc(N3CCC(C(=O)N(C)C)CC3)n2)n1 | -16%
CCOC(=O)COc1cccc(NC(=O)C2COCCO2)c1 (stereo unspecified) | 7.01%
c1cc(C2CCN(Cc3nc(-c4ccsc4)no3)CC2)[nH]n1 | 8.44%
Cc1c(C(C)NC(=O)C2CCCCC2)cnn1C (stereo unspecified) | -4.79%
CCc1nnc2n1CCN(C(=O)c1ccc3c(c1)[nH]c(=O)n3C)C2 | -3.22%
Cc1cn(-c2ccccc2)nc1NS(=O)(=O)c1cc(C(=O)O)sc1C | -4.87%
Cc1nc(C)n(CC2CCCN2CC(=O)NCCC#N)n1 (stereo unspecified) | -2.78%
O=C(NCc1cccnc1)NCC(O)c1cccc(C(F)(F)F)c1 (stereo unspecified) | -2.64%
Cn1cnnc1-c1ccnc(NCc2ccc(Br)cc2)c1 | 2.87%
CC(CNC(=O)c1nc(N2CCOCC2)ncc1Cl)c1ccccc1 (stereo unspecified) | 0.666%
NC(=O)c1cccc(OCCC(=O)NC2CCc3c(F)cccc32)c1 (stereo unspecified) | 9.86%
O=C(c1coc2ccccc12)N1CCCC1 | -1.15%
CCN(CC(=O)Nc1c(C)nn(C)c1C)CC(O)c1ccc(C)cc1 (stereo unspecified) | -8.14%
CC(C)(O)CNC(=O)c1sccc1Br | -5.58%
Cc1nn(-c2ccccc2)nc1C(=O)NCC(c1ccco1)N(C)C (stereo unspecified) | 6.51%
CN1CC(C(=O)NC2(c3ccc(Cl)cc3)CCOCC2)CC1=O (stereo unspecified) | 13.8%
Cc1nc(C2CCCN2C(=O)c2ccc(=O)n(C)n2)no1 (stereo unspecified) | -2.64%
Cc1nccc(CNC(=O)NCC(C)Oc2ccccc2F)n1 (stereo unspecified) | -13.2%
